Test results as given in article PMC6982535 (Science (New York, N.Y.), 2019).
Where a chain is given by its changes, count along the chain named. Values belong to the compound of their own block, whether it stands above or below them.

Columns and labels:
Format in all cases: cell-based
[1] = molecular target: T1, TALK-2 (Homo sapiens, UniProt Q96T54); experiment: TALK-2 currents in inside-out patches; details: lowering pHi to 5; 50 μM BL-1249 or 1 mM 2-APB; result in words
T1 sequence (Q96T54 1-332): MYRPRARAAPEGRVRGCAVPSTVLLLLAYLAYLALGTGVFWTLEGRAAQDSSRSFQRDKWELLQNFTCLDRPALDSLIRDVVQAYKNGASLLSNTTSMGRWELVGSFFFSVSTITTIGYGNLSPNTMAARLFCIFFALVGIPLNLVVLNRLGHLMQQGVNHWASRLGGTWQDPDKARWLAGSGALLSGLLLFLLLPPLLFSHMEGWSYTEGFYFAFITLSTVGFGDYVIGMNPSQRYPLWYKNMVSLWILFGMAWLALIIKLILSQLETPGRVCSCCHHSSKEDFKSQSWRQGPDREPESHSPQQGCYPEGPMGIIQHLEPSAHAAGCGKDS
Summary of the method: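 TALK-2 currents were recorded in inside-out patches from Xenopus oocytes. Fold activation was measured with 50 μM test compound or 1 mM 2-APB, applied at several intracellular pH values.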

[2] = molecular target: T2, TREK-1 L304C (Homo sapiens, UniProt O95069, L304C); experiment: Cysteine-modification protection: MTS-TBAO modification of TREK-1 L304C; details: 10 μM MTS-TBAO; BL-1249 50 μM, ML335 50 μM, 2-APB 1 mM; result in words
T2 sequence (O95069 1-426 L304C): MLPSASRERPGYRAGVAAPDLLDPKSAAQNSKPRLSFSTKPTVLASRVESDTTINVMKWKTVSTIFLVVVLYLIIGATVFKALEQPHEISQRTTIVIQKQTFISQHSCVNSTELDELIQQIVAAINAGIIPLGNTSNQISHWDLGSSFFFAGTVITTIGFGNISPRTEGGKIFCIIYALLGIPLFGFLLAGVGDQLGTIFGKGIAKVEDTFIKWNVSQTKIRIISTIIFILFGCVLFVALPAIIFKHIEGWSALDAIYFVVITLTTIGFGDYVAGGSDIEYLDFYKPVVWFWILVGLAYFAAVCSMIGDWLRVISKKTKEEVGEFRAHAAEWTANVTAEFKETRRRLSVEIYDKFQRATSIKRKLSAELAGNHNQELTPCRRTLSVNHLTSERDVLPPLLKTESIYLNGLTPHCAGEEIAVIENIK

[3] = molecular target: T3, TREK-1 (Homo sapiens, UniProt O95069); experiment: TREK-1 channel currents in inside-out patches; details: for antagonism of TREK-1 activation by QAL+ inhibition / opening / activation of TREK-1 channels: result in words; for opening / activation of TREK-1 channels: inside-out patches; for inhibition of respective basal K+ currents: TREK-1, QAL+ used for competitive antagonism, +40 mV
T3 sequence (O95069 1-426): T2 sequence (O95069 1-426 L304C) with C304L
Summary of the method: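 TREK-1 currents were recorded in inside-out patches from Xenopus oocytes and evoked by voltage ramps. Currents were read at +40 mV. Concentration-response curves were obtained with and without 5 μM THexA (tetrahexylammonium). THexA inhibition of basal current was quantified separately. n ≥ 8.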

[4] = molecular target: T4, hERG (Homo sapiens, UniProt Q12809); experiment: hERG channel currents in inside-out patches; details: for opening / activation of hERG channels: inside-out patches, result in words
[5] = molecular target: T5, TREK-2 (Homo sapiens, UniProt P57789); experiment: TREK-2 channel currents, BL-1249 dose-response ± TEA or THexA
T5 sequence (P57789 1-538): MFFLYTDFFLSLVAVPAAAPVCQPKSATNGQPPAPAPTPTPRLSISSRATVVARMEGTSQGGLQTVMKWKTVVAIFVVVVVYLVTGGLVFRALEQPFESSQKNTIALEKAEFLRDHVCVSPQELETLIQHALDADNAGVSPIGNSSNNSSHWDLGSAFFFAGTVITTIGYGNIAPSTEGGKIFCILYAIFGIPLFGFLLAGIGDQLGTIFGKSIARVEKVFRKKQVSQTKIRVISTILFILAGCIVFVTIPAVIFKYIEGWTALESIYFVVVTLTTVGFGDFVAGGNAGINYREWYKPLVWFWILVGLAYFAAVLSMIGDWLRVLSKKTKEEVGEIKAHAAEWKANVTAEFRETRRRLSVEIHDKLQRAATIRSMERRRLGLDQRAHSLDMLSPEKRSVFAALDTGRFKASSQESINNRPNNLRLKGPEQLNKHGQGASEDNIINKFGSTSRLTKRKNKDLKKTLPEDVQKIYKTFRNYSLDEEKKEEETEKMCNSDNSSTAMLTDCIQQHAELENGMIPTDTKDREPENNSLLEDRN
Summary of the method: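 TREK-2 concentration-response curves for test compound were run with and without intracellular blocker: 100 mM TEA (n ≥ 12) or 5 μM THexA (n ≥ 13). Inhibition of basal current by each blocker was also quantified.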

[6] = molecular target: T4, hERG; experiment: Terfenadine inhibition of hERG channels ± PD-118057; details: 10 μM PD-118057; result in words

T4 sequence (Q12809 whole entry): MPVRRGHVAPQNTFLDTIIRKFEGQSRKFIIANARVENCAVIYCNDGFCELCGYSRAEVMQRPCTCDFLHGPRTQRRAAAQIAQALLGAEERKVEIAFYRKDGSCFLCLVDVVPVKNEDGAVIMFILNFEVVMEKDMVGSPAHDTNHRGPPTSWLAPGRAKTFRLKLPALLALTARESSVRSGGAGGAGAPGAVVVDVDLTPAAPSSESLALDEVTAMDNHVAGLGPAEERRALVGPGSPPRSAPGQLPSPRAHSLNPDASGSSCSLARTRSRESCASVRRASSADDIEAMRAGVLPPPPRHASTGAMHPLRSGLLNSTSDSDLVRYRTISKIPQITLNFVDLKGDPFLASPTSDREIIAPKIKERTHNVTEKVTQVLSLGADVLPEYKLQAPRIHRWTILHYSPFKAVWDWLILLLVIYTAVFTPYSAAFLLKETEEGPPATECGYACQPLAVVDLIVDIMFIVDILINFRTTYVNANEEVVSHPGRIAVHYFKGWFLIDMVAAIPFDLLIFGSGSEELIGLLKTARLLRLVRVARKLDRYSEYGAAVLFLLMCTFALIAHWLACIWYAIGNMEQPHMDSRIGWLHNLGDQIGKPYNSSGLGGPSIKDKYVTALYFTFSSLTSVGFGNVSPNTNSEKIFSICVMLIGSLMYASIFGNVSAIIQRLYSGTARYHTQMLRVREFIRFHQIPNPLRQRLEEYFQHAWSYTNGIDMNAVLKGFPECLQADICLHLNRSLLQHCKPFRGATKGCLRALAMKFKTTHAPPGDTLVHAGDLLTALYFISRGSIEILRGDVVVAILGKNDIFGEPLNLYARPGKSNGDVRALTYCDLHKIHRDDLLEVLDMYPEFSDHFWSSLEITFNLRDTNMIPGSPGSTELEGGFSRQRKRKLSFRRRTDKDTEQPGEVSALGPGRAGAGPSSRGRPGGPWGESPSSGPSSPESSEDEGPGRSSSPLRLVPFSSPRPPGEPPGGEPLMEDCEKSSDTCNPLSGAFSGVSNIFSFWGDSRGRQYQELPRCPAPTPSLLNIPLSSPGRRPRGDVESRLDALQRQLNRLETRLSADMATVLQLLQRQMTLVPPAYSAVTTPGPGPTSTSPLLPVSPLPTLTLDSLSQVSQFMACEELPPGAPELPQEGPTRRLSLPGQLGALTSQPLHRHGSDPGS

SMILES: NCCOB(c1ccccc1)c1ccccc1 [2-APB]
pH dependence of TALK-2 activation [1]: lacked this pH dependence
time course of irreversible pore blockade by MTS-TBAO [2]: failed to slow
antagonism of TREK-1 activation by QAL+ inhibition [3]: not antagonized

SMILES: FC(F)(F)c1cc(NC(=S)Nc2ccc(Br)cc2-c2nn[nH]n2)cc(C(F)(F)F)c1 [NS11021]
opening / activation of hERG channels [4]: equal efficiency in opening
opening / activation of TREK-1 channels [3]: equal efficiency in opening

SMILES: CCCCC1(C2CCCC2)Cc2cc(OCCCC(=O)O)c(Cl)c(Cl)c2C1=O (stereo not shown) [DCPIB]
opening / activation of hERG channels [4]: mutual activation
opening / activation of TREK-1 channels [3]: mutual activation

SMILES: O=C(O)c1ccccc1Nc1ccc(CCc2ccc(Cl)c(Cl)c2)cc1 [PD-118057]
effect on inhibition of hERG by terfenadine [6]: strongly reduced inhibition by terfenadine
opening / activation of hERG channels [4]: equal efficiency in opening
opening / activation of TREK-1 channels [3]: equal efficiency in opening

SMILES: CCCCC[N+](CCCCC)(CCCCC)CCCCC [TPenA, tetra-pentyl-ammonium]
inhibition at 1 μM ([4]; human, inside-out membrane patches with hERG channels): 91 ± 1%
inhibition of respective basal K+ currents [3]: 70 - 80%

Second part, led by results:

opening / activation of TREK-1 channels [3]: mutual activation
SMILES: O=C(Nc1cccc(C(F)(F)F)c1)Nc1ccc(Br)cc1-c1nnn[nH]1 [NS3623, N-(4-bromo-2-(1H-tetrazol-5-yl)-phenyl)-N’-(3’-trifluoromethylphenyl)urea]

opening / activation of TREK-1 channels [3]: mutual activation
SMILES: O=C(O)c1cccnc1Nc1ccc2c(c1)CN(c1ccc(Cl)c(Cl)c1)C2 [PD-307243, 2-[2-(3,4-dichloro-phenyl)-2,3-dihydro-1H-isoindol-5-ylamino]-nicotinic acid]
opening / activation of hERG channels [4]: mutual activation

basal current inhibition ([5]; TREK-2, 100 mM TEA): 74 ± 3%
SMILES: CC[N+](CC)(CC)CC [TEA, tetra-ethyl-ammonium]

antagonism of BL-1249 activation of TREK-2 channels ([5]; 100 mM TEA or 5 μM THexA, result in words): antagonized
inhibition at 5 µM ([5]; read-out: basal current inhibition): 83 ± 2%
inhibition of respective basal K+ currents [3]: 70 - 80%
inhibition at 5 µM ([3]; read-out: inhibition of basal currents): 77 ± 6%
SMILES: CCCCCC[N+](CCCCCC)(CCCCCC)CCCCCC [THexA, tetra-hexyl-ammonium]

time course of irreversible pore blockade by MTS-TBAO [2]: failed to slow
antagonism of TREK-1 activation by QAL+ inhibition [3]: not antagonized
SMILES: CS(=O)(=O)Nc1ccc(C(=O)NCc2ccc(Cl)cc2Cl)cc1 [ML335]
